From ChEMBL document CHEMBL3872225, “Synthesis, binding assays, cytotoxic activity and docking studies of benzimidazole and benzothiophene derivatives with selective affinity for the CB2 cannabinoid receptor” (Eur J Med Chem, 2016)
pIC50, pKi: −log10 of the molar value.

Assays:
Homo sapiens = organism: Homo sapiens; assay: Selectivity index, ratio of Ki for displacement of [3H]CP-55940 from human recombinant CB1 receptor to Ki for displacement of [3H]CP-55940 from human recombinant CB2 receptor
Procedure, shortened: (§1)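 Membranes from HEK-293 cells overexpressing human CB1 or CB2 incubated with increasing compound concentrations and 0.5 nM [3H]CP-55,940 at 30 °C for 1.5 h. […] Selectivity index is Ki CB1/Ki CB2.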

[1] = Cytotoxicity against African green monkey Vero cells assessed as reduction in cell viability measured after 72 hrs by MTT assay; type: toxicity, cell-based; conditions: Chlorocebus sabaeus (African green monkey)
Procedure, shortened: (§2)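 Cells kept in RPMI 1640 with 5% FBS, penicillin/streptomycin, 37 °C, 5% CO2. Seeded at 10,000 cells/well, then exposed to compounds at 0.001–10 μM in 5% FBS-RPMI for 72 h at 37 °C. MTT added for 4 h, formazan dissolved overnight in 10% SDS/0.1 mM HCl, absorbance read at 570 nm. […] Etoposide as positive control.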

Cannabinoid receptor 1 = Cannabinoid receptor 1 (Homo sapiens, UniProt P21554); assay: Displacement of [3H]CP-55940 from human recombinant CB1 receptor expressed in HEK293 cell membranes incubated for 1.5 hrs; procedure, shortened: as §1
Cannabinoid receptor 2 [2] = target: T1, Cannabinoid receptor 2 (Homo sapiens, UniProt P34972); assay: Displacement of [3H]CP-55940 from human recombinant CB2 receptor expressed in HEK293 cell membranes incubated for 1.5 hrs; procedure, shortened: as §1
[3] = Cytotoxicity against resistant human HCT116 cells assessed as reduction in cell viability measured after 72 hrs by MTT assay; type: functional, cell-based; conditions: HCT-116, 72 h; procedure, shortened: as §2
Cannabinoid receptor 2 [4] = target: T1, Cannabinoid receptor 2; assay: Displacement of [3H]CP-55940 from human recombinant CB2 receptor expressed in HEK293 cell membranes at 1 uM incubated for 1.5 hrs relative to control
Procedure, shortened: (§3)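 Single-point screen on HEK-293 membranes overexpressing human CB1 or CB2. […] Compounds displacing more than 50% at 1 μM went on to full curves.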

[5] = Cytotoxicity against human H1975-1 cells assessed as reduction in cell viability measured after 72 hrs by MTT assay; type: functional, cell-based; procedure, shortened: as §2
[6] = Cytotoxicity against human HeLa cells assessed as reduction in cell viability measured after 72 hrs by MTT assay; type: functional, cell-based; procedure, shortened: as §2
[7] = Cytotoxicity against human HL60 cells assessed as reduction in cell viability measured after 72 hrs by MTT assay; type: functional, cell-based; conditions: HL-60, 72 h; procedure, shortened: as §2
[8] = target: Cannabinoid receptor 1 (CB1) (Homo sapiens, UniProt P21554); assay: Displacement of [3H]CP-55940 from human recombinant CB1 receptor expressed in HEK293 cell membranes at 1 uM incubated for 1.5 hrs relative to control; conditions: probe [3H]CP-55940; procedure, shortened: as §3
Chain of Cannabinoid receptor 1 (CB1) (P21554 whole entry): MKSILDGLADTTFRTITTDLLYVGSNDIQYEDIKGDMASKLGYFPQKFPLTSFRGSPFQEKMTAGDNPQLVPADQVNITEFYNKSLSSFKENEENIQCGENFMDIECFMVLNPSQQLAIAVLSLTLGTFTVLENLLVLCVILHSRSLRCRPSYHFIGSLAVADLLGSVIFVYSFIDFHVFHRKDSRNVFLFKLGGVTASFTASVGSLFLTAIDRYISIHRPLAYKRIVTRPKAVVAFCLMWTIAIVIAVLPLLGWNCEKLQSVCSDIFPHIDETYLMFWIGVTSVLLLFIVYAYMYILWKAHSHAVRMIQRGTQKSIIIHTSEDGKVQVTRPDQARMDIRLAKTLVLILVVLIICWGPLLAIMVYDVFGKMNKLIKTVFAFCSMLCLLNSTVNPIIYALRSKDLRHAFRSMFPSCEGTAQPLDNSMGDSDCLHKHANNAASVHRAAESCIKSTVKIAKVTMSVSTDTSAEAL

Chain of Cannabinoid receptor 1 (P21554 whole entry): as above
T1 sequence (P34972 whole entry): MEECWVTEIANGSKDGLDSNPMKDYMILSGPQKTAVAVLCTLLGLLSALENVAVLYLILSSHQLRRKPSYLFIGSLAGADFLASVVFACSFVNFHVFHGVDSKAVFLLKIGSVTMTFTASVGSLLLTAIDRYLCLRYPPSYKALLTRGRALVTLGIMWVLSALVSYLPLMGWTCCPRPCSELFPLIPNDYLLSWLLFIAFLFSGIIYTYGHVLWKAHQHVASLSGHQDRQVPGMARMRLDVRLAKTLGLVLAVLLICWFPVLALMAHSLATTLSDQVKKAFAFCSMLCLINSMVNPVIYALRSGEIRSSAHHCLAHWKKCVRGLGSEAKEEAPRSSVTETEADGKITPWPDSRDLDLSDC

| SMILES | Ratio Ki (Homo sapiens) | IC50 at 72 h [1] [µM] | pIC50 (Cannabinoid receptor 1) | pKi (Cannabinoid receptor 1) | pIC50 (Cannabinoid receptor 2 [2]) | pKi (Cannabinoid receptor 2 [2]) | pIC50 [3] | inhibition (Cannabinoid receptor 2 [4]) [%] | pIC50 [5] | pIC50 [6] | pIC50 [7] | inhibition at 1.5 h, 1 µM [8] [%] |
| --- | --- | --- | --- | --- | --- | --- | --- | --- | --- | --- | --- | --- |
| O=C(c1cc2ccccc2s1)c1cccc2ccccc12 | 2.7 | > 10 | 5.35 | 5.57 | 5.39 | 6.00 | < 5.00 | > 50 | < 5.00 | < 5.00 | 7.29 | > 50 |
| O=C(c1cccc2ccccc12)n1c(C2CCCC2)nc2ccccc21 | > 14 | > 10 | < 5.00 | < 5.00 | 5.54 | 6.15 | < 5.00 | > 50 | < 5.00 | < 5.00 | 6.97 | > 50 |
| CC(C)(C)c1nc2ccccc2n1C(=O)c1cccc2ccccc12 | > 125 | > 10 | < 5.00 | < 5.00 | 6.52 | 7.10 | < 5.00 | > 50 | < 5.00 | < 5.00 | 6.89 | > 50 |
| COc1ccc(C(=O)n2c(C(C)C)nc3ccccc32)cc1 | > 12.5 | > 10 | < 5.00 | < 5.00 | 5.49 | 6.10 | 6.72 | > 50 | < 5.00 | < 5.00 | 6.20 | > 50 |
| COc1ccc(C(=O)n2c(-c3ccc(OC)cc3)nc3ccccc32)cc1 | > 6.7 | > 10 | < 5.00 | < 5.00 | 5.23 | 5.82 | < 5.00 | > 50 | < 5.00 | < 5.00 | 6.76 | > 50 |
| O=C(c1cccc2ccccc12)n1c(C2CCCCC2)nc2ccccc21 | 7.25 | > 10 | 5.31 | 5.54 | 5.77 | 6.40 | 5.52 | > 50 | < 5.00 | < 5.00 | 6.66 | > 50 |
| CCCc1nc2ccccc2n1C(=O)c1ccc(OC)cc1 | > 5.26 | 0.3 | < 5.00 | < 5.00 | 5.12 | 5.72 | 6.92 | > 50 | < 5.00 | < 5.00 | 6.99 | > 50 |
| COc1ccc(-c2nc3ccccc3n2C(=O)c2cccc3ccccc23)cc1 | 2.57 | > 10 | 5.09 | 5.31 | 5.11 | 5.72 | 5.77 | > 50 | < 5.00 | < 5.00 | 6.84 | > 50 |
| COc1ccc(-c2sc3ccccc3c2C(=O)c2cccc3ccccc23)cc1 | 17 | > 10 | 5.08 | 5.29 | 5.85 | 6.52 | < 5.00 | > 50 | < 5.00 | < 5.00 | 7.15 | > 50 |
| CCCc1sc2ccccc2c1C(=O)c1ccc(OC)cc1 | > 33 | > 10 | < 5.00 | < 5.00 | 5.92 | 6.52 | < 5.00 | > 50 | < 5.00 | < 5.00 | 7.10 | > 50 |
| CCc1sc2ccccc2c1C(=O)c1ccc(OC)cc1 | > 6.2 | > 10 | < 5.00 | < 5.00 | 5.18 | 5.80 | < 5.00 | > 50 | < 5.00 | < 5.00 | 7.34 | > 50 |
| COc1ccc(C(=O)c2c(CC(C)C)sc3ccccc23)cc1 | 46 | > 10 | 5.12 | 5.34 | 6.15 | 7.00 | < 5.00 | > 50 | < 5.00 | < 5.00 | 7.18 | > 50 |
| CCCCc1nc2ccccc2n1C(=O)c1cccc2ccccc12 | 14.7 | 4.1 | 5.01 | 5.23 | 5.77 | 6.40 | 6.25 | > 50 | < 5.00 | < 5.00 | 6.98 | > 50 |
| COc1ccc(C(=O)n2c(C3CCCC3)nc3ccccc32)cc1 | > 20 | > 10 | < 5.00 | < 5.00 | 5.66 | 6.30 | < 5.00 | > 50 | < 5.00 | < 5.00 | 7.12 | > 50 |
| O=C(c1cccc2ccccc12)c1csc2ccccc12 | > 50 | > 10 | < 5.00 | < 5.00 | 5.96 | 6.70 | < 5.00 | > 50 | < 5.00 | < 5.00 | 7.24 | > 50 |
| CCCCCc1sc2ccccc2c1C(=O)c1ccc(OC)cc1 | > 33 | > 10 | < 5.00 | < 5.00 | 5.92 | 6.52 | < 5.00 | > 50 | < 5.00 | < 5.00 | 7.08 | > 50 |
